Experimental data published in ChEMBL document CHEMBL4145568, “Antiplasmodial Diterpenoids and a Benzotropolone from Petradoria pumila” (J Nat Prod, 2018).

What was measured:
A2780 = experiment: Cytotoxicity against human A2780 cells assessed as inhibition of cell growth after 2 days by Alamar blue assay; assay type: functional, cell-based; conditions: A2780, 48 h
Plasmodium falciparum = experiment: Antimalarial activity against Plasmodium falciparum Dd2 ring stage parasite assessed as decrease in parasite viability after 72 hrs by SYBR green 1 dye based assay; assay type: functional, organism-based
In short: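 Ring-stage cultures at 1% hematocrit and 1% parasitemia grown 72 h at 37 °C under 5% CO2, 5% O2, 90% N2 with increasing drug concentrations. Viability read by SYBR Green I DNA quantitation. IC50 from nonlinear regression, mean of three independent determinations each in duplicate, ± SEM.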

[1] = Plasmodium falciparum, Dd2, 72 h, read-out: IC50

| Structure (SMILES) | IC50 (A2780) | IC50 (Plasmodium falciparum; [1]) | IC50 (Plasmodium falciparum) |
| --- | --- | --- | --- |
| C=C[C@](C)(O)[C@@H]1C[C@@H]2[C@@]3(C)C(=O)CCC(C)(C)[C@@H]3CC[C@@]2(C)O1 | > 50 µM | > 20 µM |  |
| C=C[C@](C)(O)[C@@H]1C[C@@H]2[C@@]3(C)[C@@H](O)CCC(C)(C)[C@@H]3CC[C@@]2(C)O1 | > 50 µM | > 20 µM |  |
| COc1cc([C@@H]2Oc3c(OC)cc(/C=C/COC(C)=O)cc3[C@H]2COC(C)=O)ccc1O |  |  | Not Active |
| C=C[C@@](C)(OC(C)=O)[C@@H]1C[C@@H]2[C@@]3(C)C(=O)CCC(C)(C)[C@@H]3CC[C@@]2(C)O1 | > 50 µM |  | Not Active |
| COc1cc([C@@H]2Oc3c(OC)cc(/C=C/COC(=O)CC(C)C)cc3[C@H]2COC(=O)CC(C)C)ccc1O |  | > 20 µM |  |
| C=C[C@@](C)(OC(C)=O)[C@@H]1C[C@@H]2[C@@]3(C)[C@@H](O)CCC(C)(C)[C@@H]3CC[C@@]2(C)O1 | > 50 µM | 7.3 µM |  |
| COc1cc2c(C)cccc2ccc1=O | > 50 µM | > 20 µM |  |
| C[C@@H]1CC[C@H]2[C@@H](C)C(=O)O[C@@H]3O[C@@]4(C)CC[C@@H]1[C@]32OO4 [ARTEMISININ] |  | 0.0085 µM |  |
